Measured values from ChEMBL document CHEMBL1133662, “Novel 3-aminomethyl- and 4-aminopiperidine analogues of 1-[2-(diphenylmethoxy)ethyl]-4-(3-phenylpropyl)piperazines: synthesis and evaluation as dopamine transporter ligands” (J Med Chem, 2000).

Columns and labels:
[1] = target: T1, Sodium-dependent dopamine transporter (Homo sapiens, UniProt Q01959); test: Inhibition of [125I]RTI-55 binding to dopamine transporter
How it was run: (§1)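 Membranes from HEK 293 cells expressing human DAT or SERT, lysed in 2 mM HEPES/1 mM EDTA, pelleted at 30000g and resuspended in 0.32 M sucrose (about 15 µg protein per assay). Incubated 90 min at room temperature in the dark, then filtered. Duplicate competition curves; IC50 converted to Ki by Cheng-Prusoff.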

[2] = target: T1, Sodium-dependent dopamine transporter; test: Inhibition of [3H]dopamine reuptake in HEK293 cells expressing human dopamine transporter; assay type: cell-based
How it was run: (§2)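 Confluent HEK 293 cells expressing human SERT or DAT were scraped into PBS and used as a suspension in Krebs HEPES at 25 °C. Drug (six concentrations, triplicate) was preincubated with cells 10 min. [3H]5-HT or [3H]DA (0.020 µM final) was added for 10 min, then uptake was stopped by filtration onto polyethyleneimine-soaked GF/C filters. IC50 from three independent experiments.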

[3] = target: T2, Sodium-dependent noradrenaline transporter (Homo sapiens, UniProt P23975); test: Inhibition of [3H]NE reuptake by human norepinephrine transporter expressed in HEK293 cells; assay type: cell-based
T2 sequence (P23975 whole entry): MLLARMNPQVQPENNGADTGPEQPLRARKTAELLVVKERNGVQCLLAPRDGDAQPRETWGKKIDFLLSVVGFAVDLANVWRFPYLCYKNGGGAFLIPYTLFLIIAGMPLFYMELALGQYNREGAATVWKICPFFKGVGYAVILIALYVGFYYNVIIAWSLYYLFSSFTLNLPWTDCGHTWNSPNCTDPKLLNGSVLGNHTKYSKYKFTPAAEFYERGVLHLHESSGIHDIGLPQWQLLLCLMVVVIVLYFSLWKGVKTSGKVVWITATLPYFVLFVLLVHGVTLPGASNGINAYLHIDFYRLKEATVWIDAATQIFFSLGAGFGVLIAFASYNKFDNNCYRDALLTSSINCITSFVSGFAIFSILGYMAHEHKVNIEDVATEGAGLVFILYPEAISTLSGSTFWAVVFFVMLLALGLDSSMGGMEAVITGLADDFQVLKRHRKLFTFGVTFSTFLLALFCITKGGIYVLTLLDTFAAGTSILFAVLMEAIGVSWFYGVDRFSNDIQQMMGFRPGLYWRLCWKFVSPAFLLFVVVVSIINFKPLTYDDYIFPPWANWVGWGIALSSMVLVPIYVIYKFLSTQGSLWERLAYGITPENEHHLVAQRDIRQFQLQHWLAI

[4] = target: T2, Sodium-dependent noradrenaline transporter; test: Binding affinity at the norepinephrine transporter was measured using [125I]RTI-55 as a radioligand
[5] = target: T3, Sodium-dependent serotonin transporter (Homo sapiens, UniProt P31645); test: Inhibition of [3H]5-HT reuptake in HEK293 cells expressing human serotonin transporter; assay type: cell-based; how it was run: as §2
T3 sequence (P31645 whole entry): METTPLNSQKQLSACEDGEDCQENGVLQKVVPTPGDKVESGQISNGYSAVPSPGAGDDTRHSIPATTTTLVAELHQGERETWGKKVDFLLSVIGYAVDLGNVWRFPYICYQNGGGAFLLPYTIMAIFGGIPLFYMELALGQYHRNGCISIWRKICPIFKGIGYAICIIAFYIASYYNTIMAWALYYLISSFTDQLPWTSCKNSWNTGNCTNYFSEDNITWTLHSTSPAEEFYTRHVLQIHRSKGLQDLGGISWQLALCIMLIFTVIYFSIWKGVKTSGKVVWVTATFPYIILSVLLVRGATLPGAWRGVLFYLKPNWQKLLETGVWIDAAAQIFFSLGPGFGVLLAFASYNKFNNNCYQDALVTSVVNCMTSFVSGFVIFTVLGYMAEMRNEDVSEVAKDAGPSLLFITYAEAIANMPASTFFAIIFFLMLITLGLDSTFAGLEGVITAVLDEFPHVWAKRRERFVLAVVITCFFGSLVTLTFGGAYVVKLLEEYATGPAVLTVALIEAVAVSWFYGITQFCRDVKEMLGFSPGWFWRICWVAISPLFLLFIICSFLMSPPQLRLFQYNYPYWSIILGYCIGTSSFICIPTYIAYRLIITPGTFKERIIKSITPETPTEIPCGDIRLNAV

[6] = Discrimination ratio of [3H]5-HT reuptake/SERT binding; assay type: functional
[7] = target: Monoamine transporters; Norepinephrine & dopamine (Homo sapiens) (UniProt Q01959+P23975); test: Selectivity ratio of NET/DAT; assay type: protein assay
Sequence of Monoamine transporters; Norepinephrine & dopamine (Homo sapiens) (P23975 whole entry, looked up): as the sequence (P23975 whole entry) above
Sequence of Monoamine transporters; Norepinephrine & dopamine (Homo sapiens) (Q01959 whole entry, looked up): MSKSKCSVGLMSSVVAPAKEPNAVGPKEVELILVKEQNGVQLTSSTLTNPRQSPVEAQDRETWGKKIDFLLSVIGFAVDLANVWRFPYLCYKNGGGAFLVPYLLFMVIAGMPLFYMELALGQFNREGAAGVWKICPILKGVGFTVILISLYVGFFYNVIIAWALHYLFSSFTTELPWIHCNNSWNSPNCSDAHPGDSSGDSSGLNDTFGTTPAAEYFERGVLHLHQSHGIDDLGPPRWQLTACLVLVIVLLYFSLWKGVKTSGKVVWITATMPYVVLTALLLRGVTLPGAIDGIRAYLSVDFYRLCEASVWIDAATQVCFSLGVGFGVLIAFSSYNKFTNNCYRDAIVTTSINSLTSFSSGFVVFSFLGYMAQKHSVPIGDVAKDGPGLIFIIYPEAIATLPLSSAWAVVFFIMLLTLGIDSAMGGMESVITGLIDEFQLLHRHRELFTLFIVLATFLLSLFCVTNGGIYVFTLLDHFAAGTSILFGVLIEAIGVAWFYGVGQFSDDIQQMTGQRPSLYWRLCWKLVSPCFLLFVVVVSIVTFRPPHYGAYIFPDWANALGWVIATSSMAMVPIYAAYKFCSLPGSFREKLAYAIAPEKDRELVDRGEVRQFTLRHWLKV

[8] = target: Monoamine transporters; serotonin & dopamine (Homo sapiens) (UniProt P31645+Q01959); test: Selectivity ratio of SERT/DAT; assay type: protein assay
Sequence of Monoamine transporters; serotonin & dopamine (Homo sapiens) (P31645 whole entry, looked up): as the sequence (P31645 whole entry) above
Sequence of Monoamine transporters; serotonin & dopamine (Homo sapiens) (Q01959 whole entry, looked up): as the sequence (Q01959 whole entry, looked up) above

[9] = Discrimination ratio of [3H]-DA reuptake/DAT binding; assay type: functional
[10] = target: T3, Sodium-dependent serotonin transporter; test: Binding affinity for serotonin transporter using [125I]RTI-55; how it was run: as §1

T1 sequence (Q01959 whole entry): as the sequence (Q01959 whole entry, looked up) above

Fc1ccc(CCN2CCCC(CNCCOC(c3ccccc3)c3ccccc3)C2)cc1 (configuration not stated)
Ki [1]: 100 nM | IC50 [2]: 500 nM | IC50 [3]: 200 nM | Ki [4]: 150 nM | IC50 [5]: 1130 nM | Discrimination ratio [6]: 3.3 | Selectivity ratio [7]: 1.5 | Selectivity ratio [8]: 3.3 | Discrimination ratio [9]: 4.8 | Ki [10]: 350 nM

CN(CCOC(c1ccccc1)c1ccccc1)C1CCN(CCCc2ccccc2)CC1
Ki [1]: 30 nM | IC50 [2]: 330 nM | IC50 [3]: 200 nM | Ki [4]: 29 nM | IC50 [5]: 1910 nM | Discrimination ratio [6]: 0.9 | Selectivity ratio [7]: 1 | Selectivity ratio [8]: 47.3 | Discrimination ratio [9]: 11.1 | Ki [10]: 1400 nM

c1ccc(CN2CCC(NCCOC(c3ccccc3)c3ccccc3)CC2)cc1
Ki [1]: 83 nM | IC50 [2]: 270 nM | IC50 [3]: 87 nM | Ki [4]: 180 nM | IC50 [5]: 1860 nM | Discrimination ratio [6]: 0.9 | Selectivity ratio [7]: 2.1 | Selectivity ratio [8]: 26 | Discrimination ratio [9]: 3.2 | Ki [10]: 2160 nM

c1ccc(CCCN2CCCC(CNCCOC(c3ccccc3)c3ccccc3)C2)cc1 (configuration not stated)
Ki [1]: 18 nM | IC50 [2]: 150 nM | IC50 [3]: 97 nM | Ki [4]: 23 nM | IC50 [5]: 820 nM | Discrimination ratio [6]: 3.8 | Selectivity ratio [7]: 1.3 | Selectivity ratio [8]: 11.9 | Discrimination ratio [9]: 8.1 | Ki [10]: 210 nM

CN(CCc1ccc(F)cc1)CC1CCCN(CCOC(c2ccccc2)c2ccccc2)C1 (configuration not stated)
Ki [1]: 90 nM | IC50 [2]: 1260 nM | IC50 [3]: 350 nM | Ki [4]: 110 nM | IC50 [5]: 2130 nM | Discrimination ratio [6]: 4 | Selectivity ratio [7]: 1.3 | Selectivity ratio [8]: 5.9 | Discrimination ratio [9]: 14 | Ki [10]: 530 nM

CN(CCCc1ccccc1)C1CCN(CCOC(c2ccccc2)c2ccccc2)CC1
Ki [1]: 340 nM | IC50 [2]: 210 nM | IC50 [3]: 180 nM | Ki [4]: 42 nM | IC50 [5]: 310 nM | Discrimination ratio [6]: 3.6 | Selectivity ratio [7]: 0.1 | Selectivity ratio [8]: 0.3 | Discrimination ratio [9]: 0.6 | Ki [10]: 87 nM

Fc1ccc(CCNCC2CCCN(CCOC(c3ccccc3)c3ccccc3)C2)cc1 (configuration not stated)
Ki [1]: 87 nM | IC50 [2]: 364 nM | IC50 [3]: 190 nM | Ki [4]: 190 nM | IC50 [5]: 1830 nM | Discrimination ratio [6]: 2.1 | Selectivity ratio [7]: 2.1 | Selectivity ratio [8]: 10.2 | Discrimination ratio [9]: 4.2 | Ki [10]: 890 nM

c1ccc(CCCNCC2CCCN(CCOC(c3ccccc3)c3ccccc3)C2)cc1 (configuration not stated)
Ki [1]: 70 nM | IC50 [2]: 105 nM | IC50 [3]: 48 nM | Ki [4]: 41 nM | IC50 [5]: 770 nM | Discrimination ratio [6]: 2.5 | Selectivity ratio [7]: 0.6 | Selectivity ratio [8]: 4.5 | Discrimination ratio [9]: 1.5 | Ki [10]: 320 nM

c1ccc(CCCN2CCN(CCOC(c3ccccc3)c3ccccc3)CC2)cc1
IC50 [3]: 165 nM | Ki [4]: 630 nM

c1ccc(CCCNC2CCN(CCOC(c3ccccc3)c3ccccc3)CC2)cc1
Ki [1]: 160 nM | IC50 [2]: 390 nM | IC50 [3]: 230 nM | Ki [4]: 120 nM | IC50 [5]: 390 nM | Discrimination ratio [6]: 7.1 | Selectivity ratio [7]: 0.8 | Selectivity ratio [8]: 0.4 | Discrimination ratio [9]: 2.5 | Ki [10]: 55 nM

Fc1ccc(CCNC2CCN(CCOC(c3ccccc3)c3ccccc3)CC2)cc1
Ki [1]: 110 nM | IC50 [2]: 320 nM | IC50 [3]: 170 nM | Ki [4]: 79 nM | IC50 [5]: 470 nM | Discrimination ratio [6]: 2.1 | Selectivity ratio [7]: 0.7 | Selectivity ratio [8]: 2 | Discrimination ratio [9]: 2.9 | Ki [10]: 220 nM
